Screening results (PubChem BioAssay)
Mcl-1 Bim block – disrupts Bim peptide binding to human Mcl-1 | Q07820 | Bead-based flow cytometry, Bim peptide-Mcl-1 binding | inhibition, % at 10 µM | 0.1% of 190,000 active | AID 1009; in the data active means inhibition above about 40%
Target sequence (Q07820 whole entry, looked up): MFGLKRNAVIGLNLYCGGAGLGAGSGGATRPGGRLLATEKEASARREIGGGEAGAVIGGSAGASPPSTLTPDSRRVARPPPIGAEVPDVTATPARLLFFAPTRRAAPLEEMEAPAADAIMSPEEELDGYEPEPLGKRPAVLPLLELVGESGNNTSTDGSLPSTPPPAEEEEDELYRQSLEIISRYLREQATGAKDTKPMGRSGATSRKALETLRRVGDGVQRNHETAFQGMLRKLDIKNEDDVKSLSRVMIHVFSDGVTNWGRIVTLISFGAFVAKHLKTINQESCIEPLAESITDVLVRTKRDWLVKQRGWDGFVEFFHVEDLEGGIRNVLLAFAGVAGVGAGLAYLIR
Biofilm kill mix – mixture kills Candida albicans biofilm cells | AID 1242 | inhibition, % at 7.6 µM | 0.02% of 120,000 active | C. albicans biofilm persisters + clotrimazole, fluorescence viability; primary screen in compound mixtures of four per well;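 further: compounds exposed to preformed 24 h biofilms for 48 h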
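Assay system: C. albicans biofilms / Medium: RPMI/MOPS medium, pH 7.0 / Schedule: biofilm formation 24 h, compound exposure 48 h, 37 °C / Measured by: Alamar Blue fluorescence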
Mcl1-Bid inh – disrupts binding of human Mcl-1 to Bid peptide. Q07820. TR-FRET Mcl-1/Bid-Dy647 peptide binding, 1536-well. inhibition, % at 21.7 µM. 0.97% of 220,000 active. AID 1021;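 active means compounds that cut the binding signal by more than half at the single screening dose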;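 further: His-tagged Mcl-1 with europium anti-His antibody binding Bid BH3 peptide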
Arbovirus anti – blocks arbovirus infection. arbovirus infection cell-based antiviral screen. inhibition, % at 10 µM. 0.37% of 200,000 active. AID 1251; in the data active means inhibition above about 30%
m-calpain inh – inhibitors of pig calpain II. purified calpain II, fluorogenic peptide substrate, 30 min. inhibition, % at 16 µM. 0.37% of 220,000 active. AID 1236;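 active means inhibition above about 50%, limit read from the data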
Mcl1 Noxa PPI – disrupts binding of human Mcl-1 to Noxa peptide | Q07820 | 1.5% of 220,000 active | TR-FRET Mcl-1/Noxa peptide binding, 2 h | inhibition, % at 21.7 µM;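 active means compounds that cut the protein-peptide binding signal by more than 50% relative to plate controls in a single-dose test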;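 further: His-tagged Mcl-1 with rhodamine Noxa BH3 peptide and terbium anti-His antibody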
Large screens that a line does not name were inactive. Rows were chosen to be rich in hits. Some 2.8% of all compounds tested hit in one or more screens of this group.

O=C(c1cccnc1)N1CCN(Cc2ccc3c(c2)OCO3)CC1	Mcl1-Bid inh 61.0 (no result: Biofilm kill mix)
Cn1c(=O)cc(SCC(=O)NCCC2=CCCCC2)c2cc(Cl)ccc21	none
COCCNC(=O)c1cc(Sc2nnc(C)s2)nc2ccccc12	none (no result: Mcl-1 Bim block, Arbovirus anti)
O=S(=O)(c1ccccc1)N1CCN(Cc2ccccc2C(F)(F)F)CC1	Mcl1-Bid inh 83 (no result: Biofilm kill mix)
N/C(=C/C(=O)c1ccccc1O)C(F)(F)F	none
CCC(C)[C@H](NC(=O)NCCC1=CCCCC1)C(=O)O (stereo partly drawn)	none (no result: Mcl-1 Bim block, Arbovirus anti)
CCCCC#Cc1cncc(C(=O)N/N=C/c2cccc(OC)c2)c1	none (no result: Mcl-1 Bim block, Arbovirus anti)
COc1ccc(C(=O)Nc2nnc(Cc3cccs3)s2)cc1OC	none (no result: Biofilm kill mix)
COC(=O)c1sccc1NC(=O)CSc1ccccc1NS(=O)(=O)c1ccc(Br)cc1	Arbovirus anti 32 (no result: Biofilm kill mix)
O=C(CCNC(=O)c1ccccc1Cl)Nc1ccc(Cl)c(C(F)(F)F)c1	none
O=c1cc(CSc2nnnn2-c2ccccc2)nc(Nc2ccc(F)cc2)[nH]1	Arbovirus anti 31 (no result: Biofilm kill mix)
Cn1nc(C(=O)OCC(=O)Nc2ccc(S(N)(=O)=O)cc2)c2ccccc2c1=O	none (no result: Mcl-1 Bim block, Arbovirus anti)
O=C1NN(c2ccccc2)C(=O)/C1=C\c1cccc(OC(=O)c2cccs2)c1	Mcl1 Noxa PPI 57 (no result: Biofilm kill mix)
COc1ccc(C(=O)C2CCCN(Cc3cn[nH]c3-c3ccc(F)cc3)C2)cc1OC (stereo not drawn)	Mcl1-Bid inh 96
O=C(Nc1ccccc1C(=O)O)c1ccc(NC(=O)c2ccc(Br)o2)cc1	Arbovirus anti 46 (no result: Biofilm kill mix)
COc1cc(C)c(Br)cc1S(=O)(=O)NCCN1CCOCC1	none
COc1ccc2c(c1)CCC(C)N2C(=O)C(=O)c1c[nH]c2ccccc12 (stereo not drawn)	none (no result: Mcl-1 Bim block, Arbovirus anti)
CC(C)Cn1c(N)c(C(=O)COC(=O)c2cccc(Cl)c2)c(=O)n(C)c1=O	m-calpain inh 77
O=[N+]([O-])c1ccc(C2Nc3cccc4cccc(c34)N2)cc1	Mcl1 Noxa PPI 67
COc1ccc(-c2nnc(SCc3ccccn3)n2C)cc1	none
O=C(Cc1ccccc1)Nc1ccc(N2CCCC2)cc1	Mcl1 Noxa PPI 82 (no result: Biofilm kill mix)
COc1ccccc1C1C2=C(N=c3s/c(=C/c4cccc(OCC(=O)O)c4)c(=O)n31)c1ccccc1CC2 (stereo not drawn)	Mcl1-Bid inh 82, Arbovirus anti 41, Mcl1 Noxa PPI 107
COc1ccccc1NC(=O)CSCc1nc2ccccc2[nH]1	Mcl1-Bid inh 52
CCC(=O)OC1(C#CCOc2ccc(OC)cc2)CCN(C)CC1	Mcl1-Bid inh 53 (no result: Biofilm kill mix)
CCOC(=O)C1=C(O)/C(=C\c2ccc(CNC(=O)C(=O)Nc3ccccc3)o2)N=C1C	Mcl1 Noxa PPI 96 (no result: Biofilm kill mix)
Cc1ccc(C(=O)NCC(=O)N2CCN(c3ncccn3)CC2)s1	Mcl1-Bid inh 65 (no result: Biofilm kill mix)
COc1ccc(C(c2c(O)ccc3ccccc23)N2CCOCC2)c(OC)c1 (stereo not drawn)	Mcl1 Noxa PPI 79 (no result: Biofilm kill mix)
Cc1ccccc1NC(=O)CSc1ccc(-c2ccco2)nn1	none
COc1ccc(C2=NN(CN3C(=O)C(=O)c4ccccc43)C(c3ccc(OC)cc3)C2)cc1 (stereo not drawn)	none
CCC1(C)Cc2c(sc3nnn(CC(=O)Nc4ccccc4C)c(=O)c23)CO1 (stereo not drawn)	Mcl1 Noxa PPI 54 (no result: Biofilm kill mix)
Cn1c(CCN2CCN(c3ccccc3)CC2)nc2cc(NC(=O)c3ccco3)ccc21	none (no result: Biofilm kill mix)
COCC(=O)Nc1nc2n(n1)C(c1ccc(OC)cc1)CC(c1ccc(OC)cc1)N2 (stereo not drawn)	none (no result: Biofilm kill mix)
Cc1cccc(NC(=O)c2c(F)c(F)c(F)c(F)c2F)c1	none (no result: Biofilm kill mix)
Cc1oc(C(C)(C)C)cc1C(=O)N1CCN(C(c2ccccc2)c2ccccc2)CC1	none (no result: Mcl-1 Bim block, Arbovirus anti)
COC(=O)c1ccccc1NC(=O)CN1CCC(NC(=O)c2ccc(C)cc2)CC1	Arbovirus anti 55 (no result: Biofilm kill mix)
CC(C)(C)C(=O)NNc1nc(-c2ccccc2)c2cc(Br)ccc2n1	Mcl1-Bid inh 97
CC1=C2C(CCS2(=O)=O)CC2(C1)C(=O)OC(C)(C)OC2=O (stereo not drawn)	Mcl-1 Bim block 66.0 (no result: Biofilm kill mix)
CCCCC(=O)Nc1cccc(NC(=O)c2ccc3c(c2)OCO3)c1	Mcl1-Bid inh 62.5 (no result: Biofilm kill mix)
COc1cc(Cc2ccc(N)c(OC)c2)ccc1N	none
CC(=O)c1c(C)[nH]c(C(=O)OC(C)C(=O)Nc2cc(S(=O)(=O)N3CCCCC3)ccc2Cl)c1C (stereo not drawn)	none
CC(=O)Nc1cccc(C(=O)/C=C/c2ccco2)c1	none (no result: Biofilm kill mix)
Cc1ccc2cccc(OCC(=O)N3CC(C)CC(C)C3)c2n1 (stereo not drawn)	none
CN(C)c1ccc(CC(=O)c2nc3ccccc3s2)cc1	Biofilm kill mix inconclusive, Mcl1 Noxa PPI 75.9
Nc1ccc(Cc2ccc(N)c(O)c2)cc1O	Mcl1 Noxa PPI 87
CC(C)Cc1csc(NC(=O)c2ccc(Cl)cc2)c1C(=O)O	none
CCN=c1scc(C)n1/N=C/c1cc(Br)c(O)c(OC)c1	Mcl1 Noxa PPI 63
CCC(=O)Nc1cc(-c2cc3ccccc3oc2=O)ccc1OC	none
CCC(C)(C)n1nnnc1C(c1ccc(O)cc1)N1CCc2ccccc2C1 (stereo not drawn)	Mcl1 Noxa PPI 59
NC(=O)c1cc([N+](=O)[O-])ccc1NCc1cccnc1	Arbovirus anti 37
CC(=O)Nc1ccc(S(=O)(=O)NCC(C)NS(=O)(=O)c2ccc(NC(C)=O)cc2)cc1 (stereo not drawn)	none (no result: Biofilm kill mix)
Cc1ccc(C)c(NC(NC(=O)c2ccccn2)C(Cl)(Cl)Cl)c1 (stereo not drawn)	none
O=C(ONc1ccc(N=NC(=O)c2ccccc2O)cc1)c1ccccc1	Mcl1-Bid inh 88, Mcl1 Noxa PPI 84 (no result: Biofilm kill mix)
O=C(COC(=O)c1ccc(S(=O)(=O)N2CCCC2)cc1)NCc1cccs1	none
CCCCCCn1c(=O)c(-c2ccccc2)c(O)c2ccccc21	Arbovirus anti 54 (no result: Biofilm kill mix)
COc1cc(/C=N/Nc2ccccc2C(F)(F)F)ccc1O	none
COC(=O)c1ccc2nc(Nc3nc4ccc(F)cc4s3)sc2c1	Mcl1-Bid inh 81, Mcl1 Noxa PPI 95
O=C(CCc1ccccc1)NNC(=O)C12CC3CC(CC(C3)C1)C2	none (no result: Biofilm kill mix)
O=[N+]([O-])c1cc(/C=N/Nc2nc3ccccc3[nH]2)c(O)cc1O	Mcl1 Noxa PPI 75
CCc1ccc(C(=O)Nc2ccc(S(=O)(=O)Nc3nc(C)cc(C)n3)cc2)o1	Arbovirus anti 106 (no result: Biofilm kill mix)
CCc1nc(SCC(=O)Nc2ccc(N(C)C)cc2)c2ccccc2n1	none (no result: Mcl-1 Bim block, Arbovirus anti)
Nc1ccc(-c2nc3cc([N+](=O)[O-])ccc3o2)cc1	Mcl1 Noxa PPI 79.7 (no result: Mcl-1 Bim block, Arbovirus anti)
Cc1ccc(C2SCCN2C(=O)c2ccc([N+](=O)[O-])cc2)cc1 (stereo not drawn)	none
CC(C)NC(=O)NC(=O)CSc1nncs1	none
